Results on six compounds are retold here after ChEMBL document CHEMBL3421622, “New organochalcogen multitarget drug: synthesis and antioxidant and antitumoral activities of chalcogenozidovudine derivatives” (J Med Chem, 2015).

The structures appear in SMILES notation. Activity calls are given as the source filed them. No cut-off for these calls is given here. Some results are limits rather than exact numbers.

The nature of data set [1]: Antioxidant activity assessed as thiol peroxidase-like activity assessed as time required to oxidize 50% of benzenethiol during reduction of hydrogen peroxide measured for 180 secs by UV spectroscopic analysis relative to control. To be noted: 0.05 h.
The next data set concerns Brain. As to the kind of experiment: Antioxidant activity in Wistar rat brain assessed as inhibition of TBARS formation at 200 uM after 60 mins by spectrophotometric method relative to control. The class given is functional. Put shortly: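 Adult male Wistar rat brain (250−350 g) homogenized 1:10 w/v in 10 mM Tris-HCl pH 7.4 and spun at 2000 rpm for 10 min; low-speed supernatant (S1) used. Blank lacked Fe. TBARS read at 532 nm against MDA standard. Three experiments.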

Data set [2] relates to 5637. Nature of the data set: Cytotoxicity against human 5637 cells assessed as growth inhibition after 48 hrs by MTT assay. The class given is functional, cell-based. As to conditions: Homo sapiens, 5637, 48 h. The procedure, abridged:
(§1)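 5637 cells in log phase, seeded at 2 × 10^4 per well and grown 24 h. Exposed for 24, 48 or 72 h to 200−12.5 μM in DMSO (final ≤0.25%, vehicle group included). MTT added for 3 h, formazan dissolved in DMSO, read at 492 nm. Growth inhibition = [1 − Abs treated/Abs control] × 100%. […] Three independent experiments.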
(Formazan colour is commonly taken as a measure of viable cells.)

The subject of data set [3] is 5637. Nature of the data set: Upregulation of caspase-9 mRNA expression in human 5637 cells at 100 uM after 48 hrs by real-time PCR analysis relative to control. The class given is functional, cell-based. The procedure, abridged: (§2)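 5637 cells seeded at 2 × 10^5 per well and grown 24 h. Treated with 50 or 100 μM for 48 h, washed in PBS, RNA extracted. Bax, Bcl-2, caspase-9 and survivin mRNA measured by real-time PCR; Bax:Bcl-2 ratio derived. Experiments in triplicate.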
Background: In qPCR the cycle at which signal appears reflects the starting amount.

In data set [4] the test system is 5637. Nature of the data set: Downregulation of survivin mRNA expression in human 5637 cells at 100 uM after 48 hrs by real-time PCR analysis relative to control. The class given is functional, cell-based. The procedure, abridged:
as §2

Data set [5] deals with 5637. Nature of the data set: Induction of apoptosis in human 5637 cells assessed as early and late apoptotic cells at 100 uM after 48 hrs by annexin V-PE/7-AAD staining-based flow cytometric analysis (reference value: 7.36%). The class given is functional.
For data set [6], the system named is 5637. As to the kind of experiment: Downregulation of Bcl2 mRNA expression in human 5637 cells at 100 uM after 48 hrs by real-time PCR analysis relative to control. The class given is functional, cell-based. Put shortly: as §2
The test system of data set [7] is Liver. As to the kind of experiment: Toxicity in rat liver assessed as effect on cell viability at 50 to 200 uM after 2 hrs by MTT reduction assay relative to control. Put shortly: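 Liver slices from healthy adult rats preincubated 10 min in Krebs Ringer pH 7.4. Compound added to 200, 100 or 50 μM final for 2 h at 37 °C. MTT (5 mg/mL) added for 30 min at 37 °C, formazan dissolved in DMSO, absorbance read at 570 and 700 nm. Expressed as % of untreated; three experiments.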

The subject of data set [8] is Liver. Nature of the data set: Toxicity in rat liver assessed as change in AST release relative to control. The class given is tissue-based.
In data set [9] the test system is 5637. Nature of the data set: Induction of apoptosis in human 5637 cells assessed as DNA fragmentation at 50 to 100 uM after 48 hrs by TUNEL assay relative to control. The class given is functional, cell-based. Put shortly: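 5637 cells treated 48 h, then collected and fixed. TdT-mediated BrdU labelling of fragmented DNA, detected with TMR-anti-BrdU after 30 min staining in the dark at room temperature. TUNEL-positive cells counted by flow cytometry.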

Data set [10] has as its system 5637. Nature of the data set: Cytotoxicity against human 5637 cells assessed as growth inhibition at 50 uM after 48 hrs by MTT assay relative to control. The class given is functional. As to conditions: Homo sapiens, 5637, 48 h; read-out: GI. The procedure, abridged: as §1
The subject of data set [11] is Liver. As to the kind of experiment: Toxicity in rat liver slices assessed as change in ALT release relative to control. As to conditions: in vitro.
The test system of data set [12] is 5637. As to the kind of experiment: Induction of apoptosis in human 5637 cells assessed as ratio of Bax mRNA to Bcl2 mRNA level at 100 uM after 48 hrs by real-time PCR analysis (reference value: 0.08 to 0.13). The class given is functional. The procedure, abridged: as §2
Data set [13] has as its system 5637. As to the kind of experiment: Induction of apoptosis in human 5637 cells assessed as ratio of Bax mRNA to Bcl2 mRNA level at 50 uM after 48 hrs by real-time PCR analysis (reference value: 0.08 to 0.13). The class given is functional. Put shortly: as §2
Data set [14] in a line: Antioxidant activity assessed as thiol peroxidase-like activity assessed as time required to oxidize 50% of benzenethiol during reduction of hydrogen peroxide measured for 180 secs by UV spectroscopic analysis. To be noted: 0.05 h.
In data set [15] the test system is 5637. As to the kind of experiment: Induction of apoptosis in human 5637 cells at 50 uM after 48 hrs by annexin V-PE/7-AAD staining-based flow cytometric analysis (reference value: 7.36%). The class given is functional. (Flow cytometry measures light scatter and fluorescence of single cells or particles in a stream.)
Data set [16] deals with 5637. Nature of the data set: Cytotoxicity against human 5637 cells assessed as dead cells at 100 uM after 48 hrs by calcein/ethidium bromide staining-based fluorescence microscopic analysis relative to control. The class given is functional, cell-based. The procedure, abridged:
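5637 bladder carcinoma cells (DMEM, 10% FBS) seeded at 2 × 10^4 per well and grown 24 h. Exposed to 100 or 50 μM compound for 48 h. Washed, then stained with calcein (live, green) and ethidium homodimer (dead, red). Scored by multicolor fluorescence microscopy.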

For data set [17], the system named is 5637. Nature of the data set: Cytotoxicity against human 5637 cells assessed as growth inhibition at 12.5 to 200 uM after 48 hrs by MTT assay relative to control. The class given is functional. Put shortly: as §1
Data set [18] has as its system 5637. Nature of the data set: Cytotoxicity against human 5637 cells assessed as growth inhibition at 100 to 200 uM after 48 hrs by MTT assay relative to control. The class given is functional. Put shortly: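 5637 bladder carcinoma cells in DMEM with 10% FBS, seeded 2 × 10^4/well, grown 24 h at 37 °C, 5% CO2. Exposed to 200–12.5 μM from DMSO stocks (final DMSO ≤0.25%, solvent control) for 48 h. MTT added for 3 h, formazan dissolved in DMSO, read at 492 nm. Growth inhibition = [1 − Abs treated/Abs control] × 100%. Three independent experiments.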

One may read the inhibition as the percentage by which the read-out fell short of the control. As a reminder, the IC50 is the concentration that gives 50% inhibition. As to `Cc1ccc([Se]C[C@H]2O[C@@H](n3cc(C)c(=O)[nH]c3=O)C[C@@H]2N=[N+]=[N-])cc1`, the “fold change (FC)” value in data set [1] is reported as 4. The inhibition result with Brain is “Active”. For the same compound, in the data set with 5637 [2], the concentration for half-maximal inhibition (IC50) is 51.6 µM. Also, the outcome in the data set with 5637 [3], with 5637 [4], in the data set with 5637 [6] and in the data set with 5637 [9] was Active. Further, the Activity in the data set with 5637 [5] was 89.6%; in the data set on Liver [7], “Non-toxic”; in the data set with Liver [8] it was “Non-toxic”; with Liver [11], “Non-toxic”. In addition, the inhibition of growth at 50 µM in the data set on 5637 [10] amounted to 50%. The Ratio is 19.4 in the data set on 5637 [12] and 0.5 with 5637 [13]. Besides, the t50 in data set [14] is 22.5 min.
For `Cc1cn([C@H]2C[C@H](N=[N+]=[N-])[C@@H](C[Se]c3ccc(Cl)cc3)O2)c(=O)[nH]c1=O`, in [1], the “fold change (FC)” value was 4. In addition, the Activity with 5637 [15] is given as 71.12%; with 5637 [5], 92.8%; in the data set on Liver [7] it was “Non-toxic”; in the data set on Liver [8], “Non-toxic”; in the data set with Liver [11] it was “Non-toxic”. Also, the inhibition entry in the data set on Brain is “Active”. In addition, the IC50 in the data set on 5637 [2] turned out to be 40.4 µM. Further, the outcome in the data set on 5637 [3], in the data set on 5637 [4], in the data set on 5637 [16], in the data set on 5637 [6] and with 5637 [9] was Active. Besides, the inhibition of growth at 50 µM with 5637 [10] came to 50%. Also, the Ratio with 5637 [12] worked out at 4.8; with 5637 [13], 0.9. For the same compound, the t50 in data set [14] was determined as 15.2 min.
Consider `Cc1cn([C@H]2C[C@H](N=[N+]=[N-])[C@@H](CO)O2)c(=O)[nH]c1=O` [ZIDOVUDINE], for which the values for the Activity with 5637 [15], with Liver [8] and in the data set with Liver [11] were 7.74%, “Non-toxic” and “Non-toxic”, respectively. Moreover, the “growth inhibition (GI)” value in the data set on 5637 [17] is more than 50%. Also, in the data set on 5637 [2], the half-inhibitory concentration (IC50) is 7 µM. Also, the outcome in the data set with 5637 [16] and with 5637 [9] was inactive. The outcome in the data set with 5637 [6] was Active. Also, the inhibition of growth at 50 µM with 5637 [10] was determined as 50%. The t50 in data set [14] stood at 66.5 min.
Regarding `Cc1cn([C@H]2C[C@H](N=[N+]=[N-])[C@@H](C[Se]c3ccccc3)O2)c(=O)[nH]c1=O`, the inhibition result with Brain was “Active”. In the data set on 5637 [2], the half-maximal inhibitory concentration (IC50) was found to be 78.9 µM. Also, the outcome in the data set on 5637 [3], in the data set with 5637 [4], with 5637 [6] and with 5637 [9] was Active. Besides, the Activity with 5637 [5] was 90.74%; in the data set with Liver [7], “Non-toxic”; with Liver [8], “Non-toxic”; in the data set on Liver [11] it was “Non-toxic”. Further, the results for the Ratio with 5637 [12] and with 5637 [13] were 10.6 and 1.45, respectively. In [14], the t50 was 56.4 min. Also, the “growth inhibition (GI)” value with 5637 [18] is more than 50%.
As for `Cc1cc(C)c([Se]C[C@H]2O[C@@H](n3cc(C)c(=O)[nH]c3=O)C[C@@H]2N=[N+]=[N-])c(C)c1`, the inhibition result with Brain is “Active”. In data set [14], the t50 was 97.5 min.
As for `Cc1cn([C@H]2C[C@H](N=[N+]=[N-])[C@@H](C[Se]c3cccc4ccccc34)O2)c(=O)[nH]c1=O`, in the data set on Brain (1 h), the inhibition at 200 µM worked out at 80%. In [14], the t50 was found to be 66.3 min.
